Measurements from ChEMBL document CHEMBL1155970, “Synthesis and biological evaluation of quinic acid derivatives as anti-inflammatory agents” (Bioorg Med Chem Lett, 2009).
Calls of active or inactive are those of the source. The rule behind the calls is not given here.

Columns and labels:
A549 [1] = assay: Cytotoxicity against human A549 cells after 2 hrs by MTS assay; assay type: cell-based; conditions: a549, 18 h, in the assay text read “18 hrs” for “2 hrs”
Outline: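 A549SN cells were plated at 1 × 10⁴ per well and held 24 h at 37 °C, then treated in duplicate for 18 h alongside vehicle and medium-only controls. Viability was read by MTS: formazan absorbance at 490 nm after 2 h, with the media-only background subtracted.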

[2] = tested on: Radical scavenging activity; assay: Antioxidant activity assessed as DPPH radical scavenging activity by UV-visible spectrophotometry; assay type: functional
Outline: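 DPPH stock at 0.625 mM in 50% acetone, stored at 4 °C in the dark; diluted daily to a 0.208 mM working solution. Samples in 50% acetone were mixed 1:1 with working DPPH, giving 0.104 mM DPPH initially. Mixtures were vortexed and read immediately at 515 nm against a 50% acetone blank, and remaining DPPH was calculated.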

A549 [3] = assay: Inhibition of human NF-kappaB in TNF-alpha-stimulated A549 cells assessed as secreted alkaline phosphatase level at 1 uM after 18 hrs; assay type: cell-based
Outline: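 The A549 NF-κB–SEAP reporter line was given TNF-α (10 ng/mL) plus compound at a single concentration, with dexamethasone as positive control. Supernatant SEAP was read 18 h later by chemiluminescence. Results are expressed as % inhibition relative to TNF-α alone, mean ± standard deviation, n = 3.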

[4] = Inhibition of human NF-kappaB in TNF-alpha-stimulated A549 cells assessed as secreted alkaline phosphatase level after 18 hrs; assay type: cell-based; conditions: A549, 18 h
Outline: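 Type II-like A549 cells stably carrying an NF-κB response element–SEAP reporter were plated overnight at 6 × 10⁴ cells/well. They were then stimulated with human recombinant TNF-α (10 ng/mL) together with compound. After 18 h, supernatant SEAP was measured by chemiluminescence and normalized to lysate total protein (BCA). IC50 came from dose–response curves, n = 3 separate experiments.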

IC50 [4] [µM]	SMILES	Activity (A549 [1])	Activity [2]	Activity (A549 [3])
–	O=C(O)[C@]1(O)C[C@@H](O)[C@@H](O)[C@H](O)C1 [QUINIC ACID]	Not Active	inactive	–
–	NCCNC(=O)[C@]1(O)C[C@@H](O)[C@@H](O)[C@H](O)C1	–	–	Active
–	O=C(O)/C=C/c1ccc(O)c(O)c1	–	Active	–
–	O=C1O[C@H]([C@@H](O)CO)C(O)=C1O	–	Active	–
2.83	CCCNC(=O)[C@]1(O)C[C@@H](O)[C@@H](O)[C@H](O)C1	Not Active	inactive	Active
–	CC(C)(C)OC(=O)NCCNC(=O)[C@]1(O)C[C@@H](O)[C@@H](O)[C@H](O)C1	–	–	Active
–	O=C(/C=C/c1ccc(O)c(O)c1)O[C@@H]1C[C@](O)(C(=O)O)C[C@@H](O)[C@H]1O	–	Active	–
–	CC(=O)O[C@@H]1C[C@](OC(C)=O)(C(=O)O)C[C@@H](OC(C)=O)[C@H]1OC(C)=O	–	–	inactive
–	CC(C)NC(=O)[C@]1(O)C[C@@H](O)[C@@H](O)[C@H](O)C1	–	–	Active
